Experimental data as given in ChEMBL document CHEMBL1221342, “Synthesis and in vitro antitumor activity of new 4,5-dihydropyrazole derivatives” (Bioorg Med Chem, 2010).

Tests used:
NCI-H460 [1] = test: Growth inhibition of human NCI-H460 cells after 48 hrs by SRB assay; type: functional; settings: NCI-H460, 48 h
Method in brief: (§1)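 NCI 60-cell-line screen. Cells grown in RPMI1640 with 5% fetal calf serum and 2 mM L-glutamine, with inoculum density set by cell line. Preincubated 24 h, then given compound in DMSO at 10^-4 to 10^-8 M (five 10-fold steps) for 48 h continuous exposure. Growth measured by SRB protein assay. GI50, TGI and LC50 reported as –log molar.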

U-251 = test: Growth inhibition of human U251 cells after 48 hrs by SRB assay; type: functional; settings: U-251, 48 h; method in brief: as §1
UO-31 = test: Growth inhibition of human UO31 cells after 48 hrs by SRB assay; type: functional; settings: UO-31, 48 h; method in brief: as §1
SR = test: Growth inhibition of human SR cells after 48 hrs by SRB assay; type: functional; method in brief: as §1
NCI-H322M = test: Growth inhibition of human NCI-H322M cells after 48 hrs by SRB assay; type: functional; method in brief: as §1
SNB-75 = test: Growth inhibition of human SNB75 cells after 48 hrs by SRB assay; type: functional; settings: SNB-75, 48 h; method in brief: as §1
NCI-H460 [2] = test: Cytotoxicity against human NCI-H460 cells after 72 hrs by SRB assay; type: functional, cell-based; settings: NCI-H460, 72 h
Method in brief: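 NCI-H460 (ATCC) cells seeded in 96-well plates in growth medium. Scalar drug concentrations added 24 h after plating, then 72 h exposure. Surviving cells stained with sulforhodamine B, OD read at 570 nm. IC50 (50% growth inhibition) fitted from dose–response curves. Mean ± SE of at least three independent experiments.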

RXF 393 = test: Growth inhibition of human RXF393 cells after 48 hrs by SRB assay; type: functional; settings: RXF 393, 48 h; method in brief: as §1
OVCAR-4 = test: Growth inhibition of human OVCAR4 cells after 48 hrs by SRB assay; type: functional; settings: OVCAR-4, 48 h; method in brief: as §1
CCRF-CEM = test: Growth inhibition of human CCRF-CEM cells after 48 hrs by SRB assay; type: functional; method in brief: as §1
SF-268 = test: Growth inhibition of human SF268 cells after 48 hrs by SRB assay; type: functional; settings: SF-268, 48 h; method in brief: as §1
T47D = test: Growth inhibition of human T47D cells after 48 hrs by SRB assay; type: functional; method in brief: as §1
HCC 2998 = test: Growth inhibition of human HCC2998 cells after 48 hrs by SRB assay; type: functional; settings: HCC 2998, 48 h; method in brief: as §1
SK-MEL-5 = test: Growth inhibition of human SK-MEL-5 cells after 48 hrs by SRB assay; type: functional; settings: SK-MEL-5, 48 h; method in brief: as §1
SW-620 = test: Growth inhibition of human SW620 cells after 48 hrs by SRB assay; type: functional; settings: SW-620, 48 h; method in brief: as §1
PC-3 = test: Growth inhibition of human PC3 cells after 48 hrs by SRB assay; type: functional; settings: PC-3, 48 h; method in brief: as §1
MDA-MB-468 = test: Growth inhibition of human MDA-MB-468 cells after 48 hrs by SRB assay; type: functional; settings: MDA-MB-468, 48 h; method in brief: as §1
Malme-3M = test: Growth inhibition of human MALME-3M cells after 48 hrs by SRB assay; type: functional; method in brief: as §1
SF-295 = test: Growth inhibition of human SF295 cells after 48 hrs by SRB assay; type: functional; settings: SF-295, 48 h; method in brief: as §1
HCT-15 = test: Growth inhibition of human HCT15 cells after 48 hrs by SRB assay; type: functional; settings: HCT-15, 48 h; method in brief: as §1
HL-60(TB) = test: Growth inhibition of human HL-60(TB) cells after 48 hrs by SRB assay; type: functional; settings: HL-60, 48 h
Method in brief: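 NCI 60-cell-line screen: cells grown in RPMI1640 with 5% fetal calf serum and 2 mM L-glutamine, preincubated 24 h, then exposed to compound in DMSO at five concentrations (10^-4 to 10^-8 M) for 48 h continuous exposure. Growth estimated by sulforhodamine B protein assay; reported as pGI50 (-log molar concentration inhibiting net cell growth by 50%).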

OVCAR-3 = test: Growth inhibition of human OVCAR-3 cells after 48 hrs by SRB assay; type: functional; settings: OVCAR-3, 48 h; method in brief: as §1
NCI-H522 = test: Growth inhibition of human NCI-H522 cells after 48 hrs by SRB assay; type: functional; settings: NCI-H522, 48 h; method in brief: as §1
BT-549 = test: Growth inhibition of human BT549 cells after 48 hrs by SRB assay; type: functional; settings: BT-549, 48 h; method in brief: as §1
DU-145 = test: Growth inhibition of human DU145 cells after 48 hrs by SRB assay; type: functional; settings: DU-145, 48 h; method in brief: as §1
HOP-62 = test: Growth inhibition of human HOP62 cells after 48 hrs by SRB assay; type: functional; settings: HOP-62, 48 h; method in brief: as §1
KM12 = test: Growth inhibition of human KM12 cells after 48 hrs by SRB assay; type: functional; settings: KM12, 48 h; method in brief: as §1
[3] = Growth inhibition of human […] cells after 48 hrs by SRB assay; type: functional; method in brief: as §1
M14 = test: Growth inhibition of human M14 cells after 48 hrs by SRB assay; type: functional; settings: M14, 48 h; method in brief: as §1
MCF7 = test: Growth inhibition of human MCF7 cells after 48 hrs by SRB assay; type: functional; settings: MCF7, 48 h; method in brief: as §1
TK-10 = test: Growth inhibition of human TK10 cells after 48 hrs by SRB assay; type: functional; settings: TK-10, 48 h; method in brief: as §1
IGROV-1 = test: Growth inhibition of human IGROV1 cells after 48 hrs by SRB assay; type: functional; settings: IGROV-1, 48 h; method in brief: as §1
K562 = test: Growth inhibition of human K562 cells after 48 hrs by SRB assay; type: functional; settings: K562, 48 h; method in brief: as §1
HT-29 = test: Growth inhibition of human HT-29 cells after 48 hrs by SRB assay; type: functional; settings: HT-29, 48 h; method in brief: as §1
HCT-116 = test: Growth inhibition of human HCT116 cells after 48 hrs by SRB assay; type: functional; settings: HCT-116, 48 h; method in brief: as §1
A498 = test: Growth inhibition of human A498 cells after 48 hrs by SRB assay; type: functional; settings: A498, 48 h; method in brief: as §1

COc1cc(C2CC(c3cccc(O)c3)=NN2C(C)=O)cc(OC)c1OC (centres undefined)
GI50 (NCI-H460 [1]): 2 µM
TGI (NCI-H460 [1]; read-out: pTGI (converted)): 10 µM
GI50 (U-251): 2.51 µM
TGI (U-251; read-out: pTGI (converted)): > 100 µM
GI50 (UO-31): 10 µM
TGI (UO-31; read-out: pTGI (converted)): > 100 µM
GI50 (SR): 0.1 µM
TGI (SR; read-out: pTGI (converted)): > 100 µM
GI50 (NCI-H322M): 3.98 µM
TGI (NCI-H322M; read-out: pTGI (converted)): > 100 µM
GI50 (SNB-75): 0.398 µM
IC50 (NCI-H460 [2]): 2.3 µM
GI50 (RXF 393): 3.98 µM
TGI (RXF 393; read-out: pTGI (converted)): > 100 µM
GI50 (OVCAR-4): 6.31 µM
TGI (OVCAR-4; read-out: pTGI (converted)): > 100 µM
GI50 (CCRF-CEM): 1 µM
TGI (CCRF-CEM; read-out: pTGI (converted)): 5.01 µM
GI50 (SF-268): 7.94 µM
TGI (SF-268; read-out: pTGI (converted)): > 100 µM
GI50 (T47D): 3.16 µM
TGI (T47D; read-out: pTGI (converted)): > 100 µM
GI50 (HCC 2998): 2 µM
TGI (HCC 2998; read-out: pTGI (converted)): 15.8 µM
GI50 (SK-MEL-5): 0.631 µM
TGI (SK-MEL-5; read-out: pTGI (converted)): 5.01 µM
GI50 (SW-620): 0.794 µM
TGI (SW-620; read-out: pTGI (converted)): > 100 µM
GI50 (PC-3): 2 µM
TGI (PC-3; read-out: pTGI (converted)): > 100 µM
GI50 (MDA-MB-468): 0.501 µM
TGI (MDA-MB-468; read-out: pTGI (converted)): 10 µM
GI50 (Malme-3M): 2.51 µM
TGI (Malme-3M; read-out: pTGI (converted)): > 100 µM
GI50 (SF-295): 0.316 µM
TGI (SF-295; read-out: pTGI (converted)): 5.01 µM
GI50 (HCT-15): 0.794 µM
TGI (HCT-15; read-out: pTGI (converted)): > 100 µM
GI50 (HL-60(TB)): 1.58 µM
TGI (HL-60(TB); read-out: pTGI (converted)): 5.01 µM
GI50 (OVCAR-3): 1.26 µM
TGI (OVCAR-3; read-out: pTGI (converted)): 3.98 µM
GI50 (NCI-H522): 1.58 µM
TGI (NCI-H522; read-out: pTGI (converted)): 39.8 µM
GI50 (BT-549): 5.01 µM
TGI (BT-549; read-out: pTGI (converted)): > 100 µM
GI50 (DU-145): 3.16 µM
GI50 (HOP-62): 0.126 µM
TGI (HOP-62; read-out: pTGI (converted)): 2 µM
GI50 (KM12): 1 µM
TGI (KM12; read-out: pTGI (converted)): > 100 µM
GI50 [3]: 1 µM
TGI ([3]; read-out: pTGI (converted)): 5.01 µM
GI50 (M14): 0.794 µM
TGI (M14; read-out: pTGI (converted)): > 100 µM
GI50 (MCF7): 0.501 µM
TGI (MCF7; read-out: pTGI (converted)): 10 µM
GI50 (TK-10): 7.94 µM
TGI (TK-10; read-out: pTGI (converted)): > 100 µM
GI50 (IGROV-1): 3.98 µM
TGI (IGROV-1; read-out: pTGI (converted)): > 100 µM
GI50 (K562): 0.631 µM
TGI (K562; read-out: pTGI (converted)): 63.1 µM
GI50 (HT-29): 3.16 µM
TGI (HT-29; read-out: pTGI (converted)): > 100 µM
GI50 (HCT-116): 2.51 µM
TGI (HCT-116; read-out: pTGI (converted)): > 100 µM
GI50 (A498): 2.51 µM
TGI (A498; read-out: pTGI (converted)): 10 µM
